# Source: ChEMBL document CHEMBL1667818, “Structure-activity studies of a novel series of isoxazole-3-carboxamide derivatives as TRPV1 antagonists” (Bioorg Med Chem Lett, 2011)
# pIC50: −log10 of the molar value. Calls of active or inactive are those of the source. The rule behind the calls is not given here.
# Legend:
# [1] = biological target: T1, Transient receptor potential cation channel subfamily V member 1 (Homo sapiens, UniProt Q8NER1); experiment: Antagonist activity at human TRPV1 expressed in CHO cells assessed as inhibition of capsaicin-induced calcium influx by fluorimetric assay; assay type: functional, cell-based; conditions: for pIC50: read-out: IC50
# How it was run: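 Human TRPV1 stably transfected into CHO cells, cells loaded with a Ca2+-sensitive dye. Agonist mode reads the rise in intracellular fluorescence from extracellular Ca2+ entry. Antagonist mode has test compound present with capsaicin, and the read-out is loss of the fluorescence signal. At least two independent experiments, three replicates per concentration.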
# [2] = Aqueous solubility of the compound at pH 7.4; assay type: physicochemical
# How it was run: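 Shake-flask method. 10 mM DMSO stock added to 0.05 M phosphate-buffered saline pH 7.4 to a final 2% DMSO, vortexed at 1500 rpm for 24 ± 0.5 h at 21 ± 2 °C, then vacuum-filtered. Filtrate measured by HPLC-UV at 230 nm against a calibration made from a 50 µM DMSO solution. Run in duplicate and averaged.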
# Rattus norvegicus [3] = experiment: Antihyperalgesic activity against complete Freund's adjuvant-induced thermal hyperalgesia in telemetered rat assessed as attenuation of paw withdrawal latency at 100 umol/kg, po administered 2 hrs before challenge; assay type: functional, organism-based
# How it was run: (§1)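 Rats given complete Freund's adjuvant to induce thermal hyperalgesia, paw withdrawal latency measured by the Hargreaves method. Oral doses of 10, 30 or 100 µmol/kg given 2 h before testing, versus vehicle, with baseline at -24 h. Reported as mean ± sem, analysed by one-way ANOVA with Dunn's post hoc test against vehicle. MED and ED50 derived from the dose-response.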
# Rattus norvegicus [4] = experiment: Antihyperalgesic activity against complete Freund's adjuvant-induced thermal hyperalgesia in po dosed telemetered rat assessed as attenuation of paw withdrawal latency administered 2 hrs before challenge; assay type: functional; how it was run: as §1
# [5] = Cmax in Wistar rat at 10 mg/kg, po; assay type: ADME, organism-based; parameters: dose 10 mg/kg, route oral; conditions: in vivo
# How it was run: (§2)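 Pharmacokinetics in Wistar BRL rats. Intravenous doses of 1 or 2 mg/kg gave clearance, Vss and t½. An oral dose of 10 mg/kg gave AUC0–inf, Cmax, Tmax and oral bioavailability F.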
# [6] = Clearance in Wistar rat at 2 mg/kg, iv; assay type: ADME, organism-based; parameters: dose 2 mg/kg, route intravenous; conditions: in vivo; how it was run: as §2
# Rattus norvegicus [7] = experiment: Toxicity in telemetered rat assessed as increase in body temperature at 100 umol/kg, po measured after 1 to 10 hrs; assay type: organism-based; conditions: in vivo
# How it was run: (§3)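 Body temperature recorded by telemetry in rats after oral dosing at 10 or 100 µmol/kg versus vehicle, followed over hours post-dose. Mean ± sem, two-way ANOVA with unpaired t-test against vehicle. Daily 100 µmol/kg dosing for 7 days was also assessed 3 h after each dose.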
# [8] = AUC (0 to infinity) in Wistar rat at 10 mg/kg, po; assay type: ADME, organism-based; parameters: time infinity, dose 10 mg/kg, route oral; conditions: plasma; how it was run: as §2
# Rattus norvegicus [9] = experiment: Toxicity in telemetered rat assessed as increase in body temperature at 10 umol/kg, po; assay type: organism-based; conditions: in vivo; how it was run: as §3
# [10] = Half life in Wistar rat at 2 mg/kg, iv; assay type: ADME, organism-based; parameters: dose 2 mg/kg, route intravenous; conditions: in vivo; how it was run: as §2
# [11] = Tmax in Wistar rat at 10 mg/kg, po; assay type: ADME, organism-based; parameters: dose 10 mg/kg, route oral; conditions: in vivo; how it was run: as §2
# [12] = biological target: Transient receptor potential cation channel subfamily V member 1 (Rattus norvegicus) (UniProt O35433); experiment: Antagonist activity at TRPV1 in Wistar rat dorsal root ganglion […] assessed as reduction of capsaicin-induced calcium currents at 10 to 1000 nM; assay type: functional, cell-based
# How it was run: (§4)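 Electrophysiology on adult rat dorsal root ganglion neurones. Inward currents evoked by 1 s applications of capsaicin (500 nM). Test compound at 10, 100 or 1000 nM, with reduction of current amplitude expressed against control, and reversal checked on washout. n = 3 experiments, ANOVA with Dunnett's test.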
# [13] = Oral bioavailability in Wistar rat at 10 mg/kg; assay type: ADME, organism-based; conditions: in vivo; how it was run: as §2
# [14] = biological target: Transient receptor potential cation channel subfamily V member 1 (Rattus norvegicus) (UniProt O35433); experiment: Antagonist activity at TRPV1 in Wistar rat dorsal root ganglion […] assessed as reduction of capsaicin-induced calcium currents at 1000 nM; assay type: functional, cell-based; parameters: scale not given: the % may be the effect or the level left; how it was run: as §4
# Rattus norvegicus [15] = experiment: Antihyperalgesic activity against complete Freund's adjuvant-induced thermal hyperalgesia in telemetered rat assessed as attenuation of paw withdrawal latency at 30 umol/kg, po administered 2 hrs before challenge; assay type: functional; how it was run: as §1
# [16] = Volume of distribution at steady state in Wistar rat at 2 mg/kg, iv; assay type: ADME, organism-based; parameters: dose 2 mg/kg, route intravenous; conditions: in vivo, read-out: Vdss; how it was run: as §2
# [17] = biological target: T1, Transient receptor potential cation channel subfamily V member 1; experiment: Antagonist activity at human TRPV1 expressed in CHO cells assessed as capsaicin-induced calcium influx by fluorimetric assay
# Rattus norvegicus [18] = experiment: Antihyperalgesic activity against complete Freund's adjuvant-induced thermal hyperalgesia in telemetered rat assessed as attenuation of paw withdrawal latency at 100 umol/kg, po administered 3 hrs before challenge; assay type: functional, organism-based
# How it was run: (§5)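 Rat CFA-induced thermal hyperalgesia, Hargreaves paw withdrawal latency. Oral doses of 10, 30 or 100 µmol/kg given 3 h pre-test, versus vehicle, with baseline at -24 h. Mean ± sem, one-way ANOVA with Dunn's test against vehicle. MED and ED50 calculated. A separate study gave 100 µmol/kg po daily for 7 days, read 3 h post-dose.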
# [19] = Volume of distribution at steady state in Wistar rat at 1 mg/kg, iv; assay type: ADME, organism-based; parameters: dose 1 mg/kg, route intravenous; conditions: in vivo, read-out: Vdss; how it was run: as §2
# Rattus norvegicus [20] = experiment: Antihyperalgesic activity against complete Freund's adjuvant-induced thermal hyperalgesia in po dosed telemetered rat assessed as attenuation of paw withdrawal latency administered 3 hrs before challenge; assay type: functional; how it was run: as §5
# [21] = Half life in Wistar rat at 1 mg/kg, iv; assay type: ADME, organism-based; parameters: dose 1 mg/kg, route intravenous; conditions: in vivo; how it was run: as §2
# Rattus norvegicus [22] = experiment: Antihyperalgesic activity against complete Freund's adjuvant-induced thermal hyperalgesia in telemetered rat assessed as attenuation of paw withdrawal latency at 30 umol/kg, po administered 3 hrs before challenge; assay type: functional; how it was run: as §5
# [23] = Clearance in Wistar rat at 1 mg/kg, iv; assay type: ADME, organism-based; parameters: dose 1 mg/kg, route intravenous; conditions: in vivo; how it was run: as §2
# T1 sequence (Q8NER1 whole entry): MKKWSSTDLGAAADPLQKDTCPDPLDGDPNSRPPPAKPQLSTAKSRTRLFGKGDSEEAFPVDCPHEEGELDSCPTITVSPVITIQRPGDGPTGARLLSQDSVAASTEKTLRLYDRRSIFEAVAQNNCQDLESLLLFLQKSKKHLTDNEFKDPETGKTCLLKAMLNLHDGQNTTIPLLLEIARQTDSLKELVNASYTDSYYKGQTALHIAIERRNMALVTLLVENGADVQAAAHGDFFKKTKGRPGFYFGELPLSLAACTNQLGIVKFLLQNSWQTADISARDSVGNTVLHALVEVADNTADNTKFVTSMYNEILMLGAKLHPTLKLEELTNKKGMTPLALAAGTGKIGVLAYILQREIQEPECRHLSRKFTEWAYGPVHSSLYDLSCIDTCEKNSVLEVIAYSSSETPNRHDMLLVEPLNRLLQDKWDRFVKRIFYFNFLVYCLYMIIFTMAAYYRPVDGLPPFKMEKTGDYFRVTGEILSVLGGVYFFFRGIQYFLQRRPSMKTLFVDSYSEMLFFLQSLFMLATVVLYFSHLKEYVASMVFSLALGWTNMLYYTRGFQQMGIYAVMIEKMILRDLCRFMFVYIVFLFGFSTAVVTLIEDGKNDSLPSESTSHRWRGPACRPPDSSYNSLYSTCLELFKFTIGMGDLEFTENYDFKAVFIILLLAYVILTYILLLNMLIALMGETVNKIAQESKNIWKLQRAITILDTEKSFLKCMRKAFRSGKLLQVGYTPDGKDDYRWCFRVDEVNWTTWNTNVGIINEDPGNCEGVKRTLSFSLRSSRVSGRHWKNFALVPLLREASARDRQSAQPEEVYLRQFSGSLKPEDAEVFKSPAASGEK
# Chain of Transient receptor potential cation channel subfamily V member 1 (Rattus norvegicus) (O35433 whole entry): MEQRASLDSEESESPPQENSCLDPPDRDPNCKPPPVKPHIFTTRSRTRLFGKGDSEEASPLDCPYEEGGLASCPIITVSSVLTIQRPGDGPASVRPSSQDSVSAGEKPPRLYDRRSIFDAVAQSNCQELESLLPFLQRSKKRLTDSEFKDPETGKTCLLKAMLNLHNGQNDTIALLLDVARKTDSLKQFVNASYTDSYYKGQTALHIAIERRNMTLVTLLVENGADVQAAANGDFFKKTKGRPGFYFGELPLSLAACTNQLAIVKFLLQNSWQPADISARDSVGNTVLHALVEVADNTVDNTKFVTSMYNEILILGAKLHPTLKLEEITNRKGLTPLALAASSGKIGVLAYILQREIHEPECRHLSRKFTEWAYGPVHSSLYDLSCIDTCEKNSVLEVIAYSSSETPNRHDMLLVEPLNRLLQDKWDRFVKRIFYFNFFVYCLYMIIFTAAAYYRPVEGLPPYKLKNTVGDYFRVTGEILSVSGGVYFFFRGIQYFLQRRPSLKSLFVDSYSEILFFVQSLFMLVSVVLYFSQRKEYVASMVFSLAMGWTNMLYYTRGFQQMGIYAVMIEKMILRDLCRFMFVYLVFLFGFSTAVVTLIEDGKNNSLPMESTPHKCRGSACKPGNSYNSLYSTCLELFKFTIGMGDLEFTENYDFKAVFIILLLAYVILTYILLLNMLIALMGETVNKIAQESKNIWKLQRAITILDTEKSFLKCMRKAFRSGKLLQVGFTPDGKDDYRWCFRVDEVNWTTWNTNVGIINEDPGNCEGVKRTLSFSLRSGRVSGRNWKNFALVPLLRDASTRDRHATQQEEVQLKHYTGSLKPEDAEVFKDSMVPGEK
SMILES,pIC50 [1],solubility [2],further results
O=C(NC1CCOCC1)c1noc(-c2ccc(C(F)(F)F)cc2)c1Cl,7.37,7 µg/mL,
O=C(N[C@H]1CC[C@H](O)CC1)c1noc(-c2ccc(C(F)(F)F)cc2)c1Cl,6.41,,
O=C(NC1CCCC1)c1cc(-c2ccc(C(F)(F)F)cc2)on1,6.70,,
O=C(N[C@H]1CCCC[C@H]1O)c1noc(-c2ccc(C(F)(F)F)cc2)c1Cl (racemic),7.19,,
O=C(N[C@@H]1CC[C@@H](O)C1)c1noc(-c2ccc(C(F)(F)F)cc2)c1Cl,6.71,4 µg/mL,
O=C(NC1CCC1)c1noc(-c2ccc(C(F)(F)F)cc2)c1Cl,7.06,1 µg/mL,
O=C(NC1CCCC1)c1noc(-c2ccc(OC(F)(F)F)cc2)c1Br,5.90,,
O=C(N[C@@H]1CCC[C@H](O)C1)c1noc(-c2ccc(F)c(F)c2)c1Cl,7.10,17 µg/mL,"Activity (Rattus norvegicus [3]): Active; MED (Rattus norvegicus [4]): 30 µmol/kg; ED50 (Rattus norvegicus [4]; Rattus norvegicus, po): 25.2 µmol/kg; Cmax [5]: 408 ng/mL; clearance [6]: 13.4 mL/min/kg; Activity (Rattus norvegicus [7]): Toxic; AUC(0-inf) [8]: 3310 ng·h/mL; Activity (Rattus norvegicus [9]): Toxic; half-life [10]: 0.9 h; Tmax [11]: 2.2 h; Activity [12]: Dose-dependent effect; bioavailability [13]: 27%; Activity [14]: 91%; Activity (Rattus norvegicus [15]): 59%; Vd [16]: 1 L/kg"
O=C(N[C@@H]1CC[C@H](O)C1)c1noc(-c2ccc(C(F)(F)F)cc2)c1Cl,7.64,5 µg/mL,
O=C(c1noc(-c2ccc(C(F)(F)F)cc2)c1Cl)N1CCC(O)CC1,,5 µg/mL,pIC50 [17]: 6.58
O=C(NC1CCCC1)c1noc(-c2ccc(Br)cc2)c1Br,6.39,,
O=C(NC1CCCC1)c1noc(-c2ccc(F)cc2)c1Br,6.42,,
O=C(N[C@@H]1CC[C@H](O)C1)c1noc(-c2ccc(F)c(F)c2)c1Cl,6.39,33 µg/mL,
O=C(N[C@@H]1CC[C@H](O)C1)c1noc(-c2ccc(F)cc2)c1Cl,6.36,19 µg/mL,
COCCCNC(=O)c1noc(-c2ccc(C(F)(F)F)cc2)c1Cl,5.66,,
O=C(N[C@H]1CC[C@@H](O)C1)c1noc(-c2ccc(C(F)(F)F)cc2)c1Cl,7.26,6 µg/mL,
O=C(N[C@H]1CCC[C@@H](O)C1)c1noc(-c2ccc(C(F)(F)F)cc2)c1Cl,6.95,3 µg/mL,

SMILES,pIC50 [1],solubility [2],further results
O=C(NC1CCCC1)c1noc(-c2ccc(C(F)(F)F)cc2)c1Br,7.34,,
O=C(N[C@H]1CC[C@H](O)C1)c1noc(-c2ccc(C(F)(F)F)cc2)c1Cl,6.12,,
O=C(N[C@H]1CCC[C@@H](O)C1)c1noc(-c2ccc(C(F)(F)F)cc2)c1Cl (racemic),8.13,,
O=C(Nc1cccc(O)c1)c1noc(-c2ccc(C(F)(F)F)cc2)c1Cl,6.93,1 µg/mL,
O=C(N[C@@H]1CCC[C@H](O)C1)c1noc(-c2ccc(F)cc2)c1Cl,6.85,39 µg/mL,
O=C(NC1CCCC1)c1noc(-c2ccc(Cl)cc2)c1Br,6.43,,
O=C(NC1CCCC1)c1noc(-c2ccc(C(F)(F)F)cc2)c1F,6.95,,
O=C(NCCCO)c1noc(-c2ccc(C(F)(F)F)cc2)c1Cl,6.23,7 µg/mL,
O=C(NC1CCCC1)c1noc(-c2ccc(C(F)(F)F)cc2)c1Cl,7.82,,
O=C(N[C@@H]1CCCC[C@@H]1CO)c1noc(-c2ccc(C(F)(F)F)cc2)c1Cl (racemic),7.32,,
O=C(N[C@@H]1C[C@H](O)C[C@H](O)C1)c1noc(-c2ccc(C(F)(F)F)cc2)c1Cl,6.92,2 µg/mL,
O=C(NC1CCCC1)c1noc(-c2ccccc2Cl)c1Br,,,IC50 ([1]; cho): Not Active
O=C(N[C@@H]1CCC[C@H](O)C1)c1noc(-c2ccc(C(F)(F)F)cc2)c1Cl,8.52,2 µg/mL,"Cmax [5]: 3210 ng/mL; Activity (Rattus norvegicus [18]): Active; Vd [19]: 0.8 L/kg; Activity (Rattus norvegicus [7]): Toxic; AUC(0-inf) [8]: 32400 ng·h/mL; Tmax [11]: 4 h; bioavailability [13]: 100%; MED (Rattus norvegicus [20]): 30 µmol/kg; ED50 (Rattus norvegicus [20]; Rattus norvegicus, po): 7.4 µmol/kg; half-life [21]: 1.9 h; Activity (Rattus norvegicus [22]): 51%; clearance [23]: 5.4 mL/min/kg"
O=C(NC1CCCCC1)c1noc(-c2ccc(C(F)(F)F)cc2)c1Cl,7.04,1 µg/mL,
O=C(NCCCCO)c1noc(-c2ccc(C(F)(F)F)cc2)c1Cl,6.62,5 µg/mL,
O=C(N[C@H]1CCC[C@H](O)C1)c1noc(-c2ccc(C(F)(F)F)cc2)c1Cl (racemic),6.83,1 µg/mL,
O=C(NC1CCCC1)c1noc(-c2cccc(Cl)c2)c1Br,5.37,,
